Values after ≈ are worked out from the molar mass of the structure shown.
How the values were obtained:
Klebsiella pneumoniae = experiment: Antibacterial activity against Klebsiella pneumoniae after 24 hrs by CLSI method; assay type: functional
Method in brief: (§1)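 Broth dilution per CLSI; compounds in DMSO, 10 doubling dilutions. Organisms grown overnight on agar, suspended in suitable liquid medium to 0.5 McFarland, then diluted 1 in 10 for final inoculum.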

Escherichia coli [1] = experiment: Antibacterial activity against TolC-deficient Escherichia coli after 24 hrs by CLSI method; assay type: functional; method in brief: as §1
Streptococcus pyogenes = experiment: Antibacterial activity against Streptococcus pyogenes after 24 hrs by CLSI method; assay type: functional; method in brief: as §1
[2] = Lipophilicity, log D of the compound by shake flask method using LC-MS analysis; assay type: physicochemical; details: octanol/water
Method in brief: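 Shake-flask partitioning, experimental, with LC–MS quantitation.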

Streptococcus pneumoniae = experiment: Antibacterial activity against Streptococcus pneumoniae after 24 hrs by CLSI method; assay type: functional; method in brief: as §1
Haemophilus influenzae = experiment: Antibacterial activity against Haemophilus influenzae after 24 hrs by CLSI method; assay type: functional; method in brief: as §1
Staphylococcus aureus = experiment: Antibacterial activity against Staphylococcus aureus after 24 hrs by CLSI method; assay type: functional; method in brief: as §1
[3] = Inhibition of ParC in reconstituted Escherichia coli ParC/ParE assessed as ParE ATPase activity after 24 hrs by ammonium molybdate/malachite green method
Moraxella catarrhalis = experiment: Antibacterial activity against Moraxella catarrhalis after 24 hrs by CLSI method; assay type: functional; method in brief: as §1
[4] = biological target: Voltage-gated inwardly rectifying potassium channel KCNH2 (Homo sapiens, UniProt Q12809); experiment: Inhibition of human ERG by electrophysiological assay
Chain of Voltage-gated inwardly rectifying potassium channel KCNH2 (Q12809 whole entry): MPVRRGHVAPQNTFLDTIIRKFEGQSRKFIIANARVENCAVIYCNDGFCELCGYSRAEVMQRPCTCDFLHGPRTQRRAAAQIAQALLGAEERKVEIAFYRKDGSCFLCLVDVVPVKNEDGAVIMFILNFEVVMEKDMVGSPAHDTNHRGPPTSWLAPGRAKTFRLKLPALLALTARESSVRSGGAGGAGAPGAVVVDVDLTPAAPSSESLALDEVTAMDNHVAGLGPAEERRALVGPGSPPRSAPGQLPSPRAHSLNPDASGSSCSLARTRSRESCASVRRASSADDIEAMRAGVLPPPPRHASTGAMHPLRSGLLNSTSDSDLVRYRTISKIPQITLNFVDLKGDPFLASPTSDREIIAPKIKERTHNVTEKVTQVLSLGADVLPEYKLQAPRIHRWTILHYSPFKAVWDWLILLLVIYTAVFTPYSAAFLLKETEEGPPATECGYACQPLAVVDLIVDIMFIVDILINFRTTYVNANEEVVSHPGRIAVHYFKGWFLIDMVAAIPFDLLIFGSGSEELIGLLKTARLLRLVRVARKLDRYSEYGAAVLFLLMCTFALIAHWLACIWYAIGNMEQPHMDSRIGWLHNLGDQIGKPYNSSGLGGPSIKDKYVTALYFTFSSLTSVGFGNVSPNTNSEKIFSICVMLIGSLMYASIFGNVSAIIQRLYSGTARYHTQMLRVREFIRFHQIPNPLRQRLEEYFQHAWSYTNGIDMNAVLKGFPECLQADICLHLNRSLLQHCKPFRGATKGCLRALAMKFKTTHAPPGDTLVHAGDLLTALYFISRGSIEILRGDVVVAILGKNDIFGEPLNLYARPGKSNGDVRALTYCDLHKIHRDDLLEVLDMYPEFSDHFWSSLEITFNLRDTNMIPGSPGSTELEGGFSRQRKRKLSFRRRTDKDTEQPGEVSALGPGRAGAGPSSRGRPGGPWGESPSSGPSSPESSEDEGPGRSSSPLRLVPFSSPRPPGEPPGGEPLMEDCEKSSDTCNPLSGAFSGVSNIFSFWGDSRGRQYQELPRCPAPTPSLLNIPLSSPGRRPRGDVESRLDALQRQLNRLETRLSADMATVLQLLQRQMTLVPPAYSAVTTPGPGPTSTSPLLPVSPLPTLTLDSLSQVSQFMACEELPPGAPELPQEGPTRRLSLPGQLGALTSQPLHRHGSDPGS

Escherichia coli [5] = experiment: Antibacterial activity against Escherichia coli after 24 hrs by CLSI method; assay type: functional; method in brief: as §1
Pseudomonas aeruginosa = experiment: Antibacterial activity against Pseudomonas aeruginosa after 24 hrs by CLSI method; assay type: functional; method in brief: as §1
[6] = Inhibition of Escherichia coli DNA gyrase supercoiling activity

SMILES	MIC (Klebsiella pneumoniae)	MIC (Escherichia coli [1])	MIC (Streptococcus pyogenes)	logD [2]	MIC (Streptococcus pneumoniae)	MIC (Haemophilus influenzae)	MIC (Staphylococcus aureus)	IC50 [3]	MIC (Moraxella catarrhalis)	IC50 [4]	MIC (Escherichia coli [5])	MIC (Pseudomonas aeruginosa)	IC50 [6]
O=C1COc2ccc(CNC3CCN(CCN4C(=O)COc5ccc(-n6cnnn6)cc54)CC3)nc2N1	> 10.9 µM	> 10.9 µM	> 10.9 µM	-0.8	> 10.9 µM	> 10.9 µM	> 10.9 µM	353 nM	> 10.9 µM	> 100000 nM	> 10.9 µM	> 10.9 µM	–
CC(O)c1ccc2c(c1)N(CCN1CCC(NCc3ccc4c(n3)NC(=O)CO4)CC1)C(=O)CO2 (configuration not stated)	> 16.6 µM	1.1 µM (≈ 0.53 µg/mL)	> 16.6 µM	0.3	> 16.6 µM	4.2 µM (≈ 2.02 µg/mL)	> 16.6 µM	–	> 16.6 µM	–	> 16.6 µM	> 16.6 µM	–
O=C1COc2ccc(CNC3CCN(CCN4C(=O)COc5ccc(O)cc54)CC3)nc2N1	> 17.7 µM	0.1 µM (≈ 0.0453 µg/mL)	1.1 µM (≈ 0.499 µg/mL)	0.5	8.8 µM (≈ 3.99 µg/mL)	0.3 µM (≈ 0.136 µg/mL)	17.7 µM (≈ 8.03 µg/mL)	36 nM	0.1 µM (≈ 0.0453 µg/mL)	–	4.4 µM (≈ 2 µg/mL)	17.7 µM (≈ 8.03 µg/mL)	–
O=C1COc2ccc(CNC3CCN(CCN4C(=O)COc5ccc(Br)cc54)CC3)nc2N1	3.9 µM (≈ 2.01 µg/mL)	< 0.02 µM	–	1.4	0.3 µM (≈ 0.155 µg/mL)	0.1 µM (≈ 0.0516 µg/mL)	0.1 µM (≈ 0.0516 µg/mL)	18 nM	< 0.015 µM	–	0.5 µM (≈ 0.258 µg/mL)	7.7 µM (≈ 3.98 µg/mL)	–
O=C1COc2ccc(CNC3CCN(CCN4C(=O)COc5ccc(NC(=O)C(F)(F)F)cc54)CC3)nc2N1	> 16.1 µM	8.1 µM (≈ 4.44 µg/mL)	> 16.1 µM	0.2	> 16.1 µM	16.1 µM (≈ 8.83 µg/mL)	> 16.1 µM	–	16.1 µM (≈ 8.83 µg/mL)	> 100000 nM	> 16.1 µM	> 16.1 µM	–
O=C1COc2ccc(CNC3CCN(CCN4C(=O)COc5ccc(C(=O)O)cc54)CC3)nc2N1	> 13.5 µM	> 12.7 µM	> 13.5 µM	-1.6	> 13.5 µM	> 13.5 µM	> 13.5 µM	4680 nM	> 13.5 µM	–	> 13.5 µM	> 13.5 µM	–
COC(=O)c1ccc2c(c1)N(CCN1CCC(NCc3ccc4c(n3)NC(=O)CO4)CC1)C(=O)CO2	16.1 µM (≈ 7.98 µg/mL)	0.1 µM (≈ 0.0496 µg/mL)	2 µM (≈ 0.991 µg/mL)	0.8	8.1 µM (≈ 4.01 µg/mL)	0.5 µM (≈ 0.248 µg/mL)	1 µM (≈ 0.496 µg/mL)	78 nM	0.1 µM (≈ 0.0496 µg/mL)	–	4 µM (≈ 1.98 µg/mL)	> 16.1 µM	–
CN(C)S(=O)(=O)c1ccc2c(c1)N(CCN1CCC(NCc3ccc4c(n3)NC(=O)CO4)CC1)C(=O)CO2	–	7.3 µM (≈ 3.98 µg/mL)	> 14.6 µM	0.2	> 14.6 µM	14.7 µM (≈ 8.01 µg/mL)	> 14.6 µM	–	> 14.6 µM	–	> 14.6 µM	> 14.6 µM	–
CS(=O)(=O)c1ccc2c(c1)N(CCN1CCC(NCc3ccc4c(n3)NC(=O)CO4)CC1)C(=O)CO2	–	1 µM (≈ 0.516 µg/mL)	15.5 µM (≈ 7.99 µg/mL)	-0.5	15.5 µM (≈ 7.99 µg/mL)	3.9 µM (≈ 2.01 µg/mL)	> 15.5 µM	–	3.9 µM (≈ 2.01 µg/mL)	–	> 15.5 µM	> 15.5 µM	–
O=C1COc2ccc(CNC3CCN(CCN4C(=O)COc5ccc([N+](=O)[O-])cc54)CC3)nc2N1	–	< 0.02 µM	0.3 µM (≈ 0.145 µg/mL)	–	0.5 µM (≈ 0.241 µg/mL)	0.1 µM (≈ 0.0482 µg/mL)	0.3 µM (≈ 0.145 µg/mL)	–	–	–	0.5 µM (≈ 0.241 µg/mL)	5.9 µM (≈ 2.85 µg/mL)	–
CCS(=O)(=O)c1ccc2c(c1)N(CCN1CCC(NCc3ccc4c(n3)NC(=O)CO4)CC1)C(=O)CO2	–	1.9 µM (≈ 1.01 µg/mL)	15.1 µM (≈ 8 µg/mL)	-0.1	> 15.1 µM	7.6 µM (≈ 4.03 µg/mL)	> 15.1 µM	–	7.6 µM (≈ 4.03 µg/mL)	–	> 15.1 µM	> 15.1 µM	–
O=C1COc2ccc(CNC3CCN(CCN4C(=O)COc5ccc(OC(F)(F)F)cc54)CC3)nc2N1	–	0.1 µM (≈ 0.0521 µg/mL)	1 µM (≈ 0.521 µg/mL)	1.8	1 µM (≈ 0.521 µg/mL)	0.1 µM (≈ 0.0521 µg/mL)	1 µM (≈ 0.521 µg/mL)	–	0.1 µM (≈ 0.0521 µg/mL)	–	3.8 µM (≈ 1.98 µg/mL)	15.3 µM (≈ 7.98 µg/mL)	–
CC(=O)c1ccc2c(c1)N(CCN1CCC(NCc3ccc4c(n3)NC(=O)CO4)CC1)C(=O)CO2	–	0.1 µM (≈ 0.048 µg/mL)	1 µM (≈ 0.48 µg/mL)	0.4	2.1 µM (≈ 1.01 µg/mL)	0.3 µM (≈ 0.144 µg/mL)	1 µM (≈ 0.48 µg/mL)	–	0.3 µM (≈ 0.144 µg/mL)	–	2.1 µM (≈ 1.01 µg/mL)	16.7 µM (≈ 8.01 µg/mL)	–
N#Cc1ccc2c(c1)N(CCN1CCC(NCc3ccc4c(n3)NC(=O)CO4)CC1)C(=O)CO2	4.3 µM (≈ 1.99 µg/mL)	< 0.02 µM	0.3 µM (≈ 0.139 µg/mL)	0.2	0.8 µM (≈ 0.37 µg/mL)	0.1 µM (≈ 0.0463 µg/mL)	0.3 µM (≈ 0.139 µg/mL)	36 nM	–	–	0.5 µM (≈ 0.231 µg/mL)	3.8 µM (≈ 1.76 µg/mL)	3.2 nM
O=C1COc2ccc(CNC3CCN(CCN4C(=O)COc5ccc(Cl)cc54)CC3)nc2N1	–	< 0.02 µM	0.5 µM (≈ 0.236 µg/mL)	1.3	0.5 µM (≈ 0.236 µg/mL)	0.1 µM (≈ 0.0472 µg/mL)	0.3 µM (≈ 0.142 µg/mL)	23 nM	0.1 µM (≈ 0.0472 µg/mL)	–	0.5 µM (≈ 0.236 µg/mL)	4.2 µM (≈ 1.98 µg/mL)	–
O=C1COc2ccc(CNC3CCN(CCN4C(=O)COc5ccc(F)cc54)CC3)nc2N1	–	0.1 µM (≈ 0.0455 µg/mL)	0.5 µM (≈ 0.228 µg/mL)	0.9	1.1 µM (≈ 0.501 µg/mL)	0.1 µM (≈ 0.0455 µg/mL)	0.6 µM (≈ 0.273 µg/mL)	–	–	–	0.6 µM (≈ 0.273 µg/mL)	6.2 µM (≈ 2.82 µg/mL)	–
COc1ccc2c(c1)N(CCN1CCC(NCc3ccc4c(n3)NC(=O)CO4)CC1)C(=O)CO2	–	0.1 µM (≈ 0.0468 µg/mL)	–	0.9	1.1 µM (≈ 0.514 µg/mL)	0.1 µM (≈ 0.0468 µg/mL)	0.3 µM (≈ 0.14 µg/mL)	–	0.1 µM (≈ 0.0468 µg/mL)	–	0.5 µM (≈ 0.234 µg/mL)	8.6 µM (≈ 4.02 µg/mL)	5 nM
O=C1COc2ccc(CNC3CCN(CCN4C(=O)COc5ccc(-c6ccco6)cc54)CC3)nc2N1	15.9 µM (≈ 8.01 µg/mL)	0.06 µM (≈ 0.0302 µg/mL)	2 µM (≈ 1.01 µg/mL)	2.2	0.5 µM (≈ 0.252 µg/mL)	0.3 µM (≈ 0.151 µg/mL)	0.5 µM (≈ 0.252 µg/mL)	18 nM	0.06 µM (≈ 0.0302 µg/mL)	–	2 µM (≈ 1.01 µg/mL)	15.9 µM (≈ 8.01 µg/mL)	–
